Measured values from PMC6634314 (Cell chemical biology, 2019).

What was measured:
[1] = target: SRC (Homo sapiens, UniProt P12931); assay: mass shift assay; type: binding; settings: incubated 4 and 24h
Method in brief: (§1)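 Kinase protein at 0.12 mM in 10 mM HEPES pH 7.5, 500 mM NaCl, incubated with 0.2 mM test compound at 4°C for 4 h and 24 h. Samples were diluted in 0.1% formic acid and desalted on a C3 pre-column. ESI-TOF was run in positive mode at 120 V, and intact mass was obtained by deconvolution to detect the adduct.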

[2] = system: Calu-6-KRAS^Q61K; assay: proliferation assay; type: cell-based, Human; settings: Calu-6-KRAS^Q61K cells (Fig. S2)
Method in brief: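 NSCLC lines were mycoplasma-tested and treated with various concentrations of test compound for 72 h. Cell viability was then measured by CellTiter-Glo luminescence.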

[3] = system: ACVR1; assay: MIB washout assay; type: binding, Human
[4] = system: LYN; assay: MIB washout assay; type: binding, Human; settings: H23 cells, 1 μM 4h, MIB pulldown ratio SM1-71/SM1-71-R
[5] = system: ACVR1B; assay: MIB washout assay; type: binding, Human; settings: H23 cells, 1 μM 4h, MIB pulldown ratio SM1-71/SM1-71-R
[6] = system: MAP2K1; assay: MIB washout assay; type: binding, Human; settings: H23 cells, 1 μM 4h, MIB pulldown ratio SM1-71/SM1-71-R
[7] = system: CSNK1D; assay: MIB washout assay; type: binding, Human; settings: H23 cells, 1 μM 4h, MIB pulldown ratio SM1-71/SM1-71-R
[8] = system: EPHB2; assay: MIB washout assay; type: binding, Human; settings: H23 cells, 1 μM 4h, MIB pulldown ratio SM1-71/SM1-71-R
[9] = system: MARK2; assay: MIB washout assay; type: binding, Human; settings: H23 cells, 1 μM 4h, MIB pulldown ratio SM1-71/SM1-71-R
[10] = system: INSR; assay: MIB washout assay; type: binding, Human; settings: H23 cells, 1 μM 4h, MIB pulldown ratio SM1-71/SM1-71-R
[11] = target: MAPK1 (Homo sapiens, UniProt P28482); assay: mass shift assay; type: binding; settings: incubated 4 and 24h
Sequence of MAPK1 (P28482 whole entry, species assumed): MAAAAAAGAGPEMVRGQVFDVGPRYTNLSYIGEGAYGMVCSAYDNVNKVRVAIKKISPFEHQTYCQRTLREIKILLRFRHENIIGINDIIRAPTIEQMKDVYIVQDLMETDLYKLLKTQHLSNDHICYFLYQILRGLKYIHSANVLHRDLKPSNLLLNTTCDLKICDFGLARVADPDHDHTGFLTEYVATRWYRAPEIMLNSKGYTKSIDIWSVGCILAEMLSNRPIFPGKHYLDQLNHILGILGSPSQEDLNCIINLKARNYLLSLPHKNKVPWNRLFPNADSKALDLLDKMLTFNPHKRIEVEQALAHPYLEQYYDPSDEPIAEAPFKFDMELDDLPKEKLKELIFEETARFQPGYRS
Method in brief: as §1

[12] = system: FGFR1; assay: MIB washout assay; type: binding, Human; settings: H23 cells, 1 μM 4h, MIB pulldown ratio SM1-71/SM1-71-R
[13] = system: FYN; assay: MIB washout assay; type: binding, Human; settings: H23 cells, 1 μM 4h, MIB pulldown ratio SM1-71/SM1-71-R
[14] = target: BMP2K (Homo sapiens, UniProt Q9NSY1); assay: MIB washout assay; type: binding; settings: H23 cells, 1 μM 4h, MIB pulldown ratio SM1-71/SM1-71-R
Sequence of BMP2K (Q9NSY1 whole entry): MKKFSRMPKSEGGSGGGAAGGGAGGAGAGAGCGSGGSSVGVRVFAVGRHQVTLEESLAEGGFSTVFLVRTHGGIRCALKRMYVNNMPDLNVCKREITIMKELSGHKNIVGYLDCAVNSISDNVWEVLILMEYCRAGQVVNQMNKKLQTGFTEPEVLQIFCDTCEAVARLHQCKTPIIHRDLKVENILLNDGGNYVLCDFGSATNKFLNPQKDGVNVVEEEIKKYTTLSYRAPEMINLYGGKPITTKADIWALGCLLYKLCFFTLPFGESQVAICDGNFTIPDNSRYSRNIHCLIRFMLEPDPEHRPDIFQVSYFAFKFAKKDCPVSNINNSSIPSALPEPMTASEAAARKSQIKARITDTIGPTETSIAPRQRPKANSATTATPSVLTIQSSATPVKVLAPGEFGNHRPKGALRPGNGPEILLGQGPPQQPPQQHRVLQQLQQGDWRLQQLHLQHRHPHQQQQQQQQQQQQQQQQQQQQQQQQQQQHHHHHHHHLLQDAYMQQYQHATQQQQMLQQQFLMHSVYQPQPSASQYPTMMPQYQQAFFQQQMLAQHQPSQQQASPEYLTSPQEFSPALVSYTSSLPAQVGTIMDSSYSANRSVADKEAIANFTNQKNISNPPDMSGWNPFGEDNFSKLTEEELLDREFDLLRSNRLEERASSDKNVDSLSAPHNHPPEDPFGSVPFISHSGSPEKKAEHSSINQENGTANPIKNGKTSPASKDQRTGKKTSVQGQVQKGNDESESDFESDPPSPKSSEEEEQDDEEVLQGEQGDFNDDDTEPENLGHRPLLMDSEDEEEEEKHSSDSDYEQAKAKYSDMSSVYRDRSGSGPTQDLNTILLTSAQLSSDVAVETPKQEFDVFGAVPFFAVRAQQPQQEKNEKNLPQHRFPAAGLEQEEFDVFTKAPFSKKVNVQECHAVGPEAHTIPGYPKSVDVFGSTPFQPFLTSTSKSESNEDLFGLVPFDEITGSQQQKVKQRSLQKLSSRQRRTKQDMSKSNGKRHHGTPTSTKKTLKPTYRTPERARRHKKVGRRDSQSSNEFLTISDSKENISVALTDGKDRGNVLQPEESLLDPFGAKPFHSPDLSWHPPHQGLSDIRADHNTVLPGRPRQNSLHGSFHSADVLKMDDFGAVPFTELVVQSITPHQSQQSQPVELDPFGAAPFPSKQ

[15] = system: TK2; assay: MIB washout assay; type: binding, Human; settings: H23 cells, 1 μM 4h, MIB pulldown ratio SM1-71/SM1-71-R
[16] = system: CSNK1E; assay: MIB washout assay; type: binding, Human; settings: H23 cells, 1 μM 4h, MIB pulldown ratio SM1-71/SM1-71-R
[17] = system: PTK2; assay: MIB washout assay; type: binding, Human
[18] = system: MET; assay: MIB washout assay; type: binding, Human; settings: H23 cells, 1 μM 4h, MIB pulldown ratio SM1-71/SM1-71-R
[19] = system: PIP4K2C; assay: MIB washout assay; type: binding, Human; settings: H23 cells, 1 μM 4h, MIB pulldown ratio SM1-71/SM1-71-R
[20] = system: CSNK2A1; assay: MIB washout assay; type: binding, Human; settings: H23 cells, 1 μM 4h, MIB pulldown ratio SM1-71/SM1-71-R
[21] = target: MAPK3 (Homo sapiens, UniProt P27361); assay: mass shift assay; type: binding; settings: incubated 4 and 24h
Sequence of MAPK3 (P27361 whole entry): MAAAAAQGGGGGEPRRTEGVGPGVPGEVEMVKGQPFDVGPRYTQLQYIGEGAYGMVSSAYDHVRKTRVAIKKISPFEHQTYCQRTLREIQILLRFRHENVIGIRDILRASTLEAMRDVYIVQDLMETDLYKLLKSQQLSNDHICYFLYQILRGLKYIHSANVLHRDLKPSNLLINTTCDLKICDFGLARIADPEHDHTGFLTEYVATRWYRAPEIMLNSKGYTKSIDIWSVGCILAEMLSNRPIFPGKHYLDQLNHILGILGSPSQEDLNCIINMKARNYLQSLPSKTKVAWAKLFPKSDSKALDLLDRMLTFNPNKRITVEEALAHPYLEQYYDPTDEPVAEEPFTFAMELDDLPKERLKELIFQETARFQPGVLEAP
Method in brief: as §1

[22] = target: MAP2K1/2; assay: MIB dose-dependent kinase inhibition assay; type: binding, Human; settings: read-out: IC50 in the MIB assay, H23 cell lysate, overnight 4°C
[23] = system: TEC; assay: MIB washout assay; type: binding, Human
[24] = system: MAP2K2; assay: MIB washout assay; type: binding, Human; settings: H23 cells, 1 μM 4h, MIB pulldown ratio SM1-71/SM1-71-R
[25] = system: PIK3C3; assay: MIB washout assay; type: binding, Human; settings: H23 cells, 1 μM 4h, MIB pulldown ratio SM1-71/SM1-71-R
[26] = system: WEE1; assay: MIB washout assay; type: binding, Human; settings: H23 cells, 1 μM 4h, MIB pulldown ratio SM1-71/SM1-71-R
[27] = H23 cells, 1 μM 4h, 0h post-washout, MIB pulldown ratio SM1-71/SM1-71-R
[28] = H23 cells, 1 μM 4h, 6h post-washout, MIB pulldown ratio SM1-71/SM1-71-R

Sequence of SRC (P12931 whole entry, species assumed): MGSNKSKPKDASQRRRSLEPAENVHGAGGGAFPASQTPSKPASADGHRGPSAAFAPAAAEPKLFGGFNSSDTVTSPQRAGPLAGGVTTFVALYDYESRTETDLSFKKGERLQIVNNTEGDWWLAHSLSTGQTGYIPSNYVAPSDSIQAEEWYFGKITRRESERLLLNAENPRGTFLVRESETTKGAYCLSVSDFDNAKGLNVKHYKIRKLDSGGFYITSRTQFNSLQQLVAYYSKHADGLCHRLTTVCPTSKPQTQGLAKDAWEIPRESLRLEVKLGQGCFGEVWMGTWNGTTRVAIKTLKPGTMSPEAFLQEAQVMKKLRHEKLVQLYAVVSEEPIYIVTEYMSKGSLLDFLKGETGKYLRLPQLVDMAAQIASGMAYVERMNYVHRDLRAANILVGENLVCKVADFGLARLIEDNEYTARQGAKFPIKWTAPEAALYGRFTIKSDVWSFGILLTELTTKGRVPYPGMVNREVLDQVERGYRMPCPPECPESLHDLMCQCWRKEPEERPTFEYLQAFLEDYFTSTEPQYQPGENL

C=CC(=O)Nc1ccccc1Nc1nc(Nc2ccc(N3CCN(C)CC3)cc2)ncc1Cl [SM1-71]
covalent adduct formation (mass shift) [1]: formed covalent adducts
growth inhibitory effects [2]: strong growth inhibitory effects
BI-0h [3, 27]: 0.81
BI-6h [3, 28]: 0.3
Binding ([3]; class from BI 0h and 6h): Weakly Irreversible
BI-0h ([4]; 0h post-washout): 1.1
BI-6h ([4]; 6h post-washout): 0.79
BI-0h ([5]; 0h post-washout): 0.9
BI-6h ([5]; 6h post-washout): 0.92
BI-0h ([6]; 0h post-washout): 0.05
BI-6h ([6]; 6h post-washout): 0.36
BI-0h ([7]; 0h post-washout): 0.71
BI-6h ([7]; 6h post-washout): 0.78
BI-0h ([8]; 0h post-washout): 0.7
BI-6h ([8]; 6h post-washout): 0.5
BI-0h ([9]; 0h post-washout): 0.74
BI-6h ([9]; 6h post-washout): 1.13
BI-0h ([10]; 0h post-washout): 0.52
BI-6h ([10]; 6h post-washout): 0.76
covalent adduct formation (mass shift) [11]: formed covalent adducts
BI-0h ([12]; 0h post-washout): 0.45
BI-6h ([12]; 6h post-washout): 0.42
BI-0h ([13]; 0h post-washout): 0.81
BI-6h ([13]; 6h post-washout): 0.91
BI-0h ([14]; 0h post-washout): 0.23
BI-6h ([14]; 6h post-washout): 0.27
BI-0h ([15]; 0h post-washout): 0.83
BI-6h ([15]; 6h post-washout): 0.95
BI-0h ([16]; 0h post-washout): 0.79
BI-6h ([16]; 6h post-washout): 0.58
BI-0h [17, 27]: 1.3
BI-6h [17, 28]: 1.12
Binding ([17]; class from BI 0h and 6h): Strongly Reversible (BI0h,6h greater than 1 suggesting a strong preference for reversible mode of inhibition)
BI-0h ([18]; 0h post-washout): 0.75
BI-6h ([18]; 6h post-washout): 0.53
BI-0h ([19]; 0h post-washout): 0.8
BI-6h ([19]; 6h post-washout): 0.6
BI-0h ([20]; 0h post-washout): 0.8
BI-6h ([20]; 6h post-washout): 0.64
covalent adduct formation (mass shift) [21]: formed covalent adducts
IC50 [22]: < 10 nM
BI-0h [23, 27]: 1.02
BI-6h [23, 28]: 1.43
Binding ([23]; class from BI 0h and 6h): Strongly Reversible (BI0h,6h greater than 1 suggesting a strong preference for reversible mode of inhibition)
BI-0h ([24]; 0h post-washout): 0.03
BI-6h ([24]; 6h post-washout): 0.18
BI-0h ([25]; 0h post-washout): 0.28
BI-6h ([25]; 6h post-washout): 0.44
BI-0h ([26]; 0h post-washout): 0.98
BI-6h ([26]; 6h post-washout): 0.63
